Activity calls are given as the source filed them.
Experiments:
Rattus norvegicus [1] = test: Toxicity in Sprague-Dawley rat mononeuropathy pain model assessed as effect on contralateral paw pressure at 30 mg/kg, po after 15 mins by paw pressure test; assay type: organism-based; set-up: dose 30 mg/kg, route oral; details: in vivo, 0.25 h
In short: (§1)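 Same sciatic-ligation rat model, 14 days after surgery. Threshold measured on the non-operated contralateral hind paw by analgesimeter at 32 g/s; first-struggle endpoint; 250 g cut-off; pretest rats outside 40–75 g rejected. Compound given po in 10 ml/kg; readings at 15, 30 and 45 min.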

[2] = Displacement of [3H]Ro151788 from GABA(A)/BzR in bovine cerebral cortex membrane; assay type: cell membranes, Bos taurus
In short: (§2)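 Bovine cerebral cortex membranes in 50 mM Tris-citrate pH 7.4; [3H]flumazenil displacement. Compounds first tested at a fixed 10 µM; Ki determined only when inhibition exceeded 80%, using at least six concentrations. Five experiments run in triplicate; IC50 obtained by iterative curve fitting and converted to Ki with the Cheng–Prusoff equation.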

Rattus norvegicus [3] = test: Toxicity in Sprague-Dawley rat mononeuropathy pain model assessed as effect on contralateral paw pressure at 30 mg/kg, po after 45 mins by paw pressure test; assay type: organism-based; set-up: dose 30 mg/kg, route oral; details: in vivo, 0.75 h; in short: as §1
Mus musculus [4] = test: Antihyperalgesic activity against streptozotocin-induced hyperalgesia in Swiss albino mouse […] assessed as licking latency time at 30 mg/kg, po after 60 mins by hot plate test (reference value: 9.7 +/- 0.8 secs); assay type: functional
Mus musculus [5] = test: Antihyperalgesic activity Swiss albino mouse […] assessed as licking latency time at 30 mg/kg, po after 30 mins by hot plate test (reference value: 17.1 +/- 0.71 secs); assay type: functional
In short: (§3)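 Hot plate at 52.5 ± 0.1 °C in non-diabetic male Swiss mice. Latency to licking of fore or hind paws was timed before dosing and every 15 min up to 60 min after oral dosing. Mice with pretest latencies below 12 s or above 18 s were excluded. Cut-off was 45 s.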

Rattus norvegicus [6] = test: Antinociceptive activity in Sprague-Dawley rat mononeuropathy pain model assessed as increase in injured paw pressure at 30 mg/kg, po after 45 mins by paw pressure test relative to non-treated control; assay type: functional
In short: (§4)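 Chronic constriction injury: loose ligatures placed on the common sciatic nerve under chloral hydrate; contralateral sham dissection. Tested 14 days after surgery. Paw pressure applied at 32 g/s; threshold taken as the force causing the first struggle; cut-off 250 g; pretest outliers (<40 g or >75 g) excluded. Oral dosing in 10 ml/kg; read at 15, 30 and 45 min; compared with a CMC-treated group.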

Mus musculus [7] = test: Antihyperalgesic activity against streptozotocin-induced hyperalgesia in Swiss albino mouse […] assessed as licking latency time at 30 mg/kg, po after 15 mins by hot plate test (reference value: 9.7 +/- 0.8 secs); assay type: functional
Mus musculus [8] = test: Analgesic activity in Swiss albino mouse abdominal constriction model assessed as decrease in number of acetic acid-induced writhing at 30 to 60 mg/kg, po after 30 mins; assay type: functional, organism-based; details: Abdomen
In short: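 Male Swiss albino mice (23–30 g). Compounds given po in 1% CMC vehicle 30 min before the test. Acetic acid 0.6% injected i.p. at 10 ml/kg. Stretching movements were counted for 10 min, starting 5 min after the acetic acid injection. 8–15 mice per group.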

Rattus norvegicus [9] = test: Antinociceptive activity in Sprague-Dawley rat mononeuropathy pain model assessed as increase in injured paw pressure at 30 mg/kg, po after 15 mins by paw pressure test relative to non-treated control; assay type: functional; in short: as §4
Rattus norvegicus [10] = test: Toxicity in Sprague-Dawley rat mononeuropathy pain model assessed as effect on contralateral paw pressure at 30 mg/kg, po after 30 mins by paw pressure test; assay type: organism-based; set-up: dose 30 mg/kg, route oral; details: in vivo, 0.5 h; in short: as §1
Mus musculus [11] = test: Anxiolytic-like activity in Swiss albino mouse at 30 mg/kg, po after 30 mins by light/dark box test; assay type: functional, organism-based; set-up: dose 30 mg/kg
In short: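 Male Swiss mice tested in a two-compartment light/dark box. Transfers between compartments and time spent in the lit side recorded. Compound given po 30 min before testing, in 10 ml/kg; flumazenil given i.p. for antagonism; 8 mice per group.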

Mus musculus [12] = test: Anticonvulsant activity in Swiss albino mouse […] assessed as protection against intraperitoneally administered pentylenetetrazol-induced seizures at 30 mg/kg, po after 30 mins; assay type: functional
In short: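 Male Swiss albino mice. Compounds given po and PTZ 90 mg/kg injected 30 min later; PTZ was dissolved in 0.9% NaCl saline. Clonic generalized convulsions were recorded over 30 min. Each value is the mean of 10 mice. The methods give the PTZ route as s.c. and the table footnote gives it as ip.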

Bos taurus = organism: Bos taurus; test: Displacement of [3H]Ro151788 from GABA(A)/BzR in bovine cerebral cortex membrane at 10 uM; assay type: cell membranes; in short: as §2
Mus musculus [13] = test: Antihyperalgesic activity against streptozotocin-induced hyperalgesia in Swiss albino mouse […] assessed as licking latency time at 30 mg/kg, po after 45 mins by hot plate test (reference value: 9.7 +/- 0.8 secs); assay type: functional
Mus musculus [14] = test: Antihyperalgesic activity against streptozotocin-induced hyperalgesia in Swiss albino mouse […] assessed as licking latency time at 30 mg/kg, po after 30 mins by hot plate test (reference value: 9.7 +/- 0.8 secs); assay type: functional
Rattus norvegicus [15] = test: Antinociceptive activity in Sprague-Dawley rat mononeuropathy pain model assessed as increase in injured paw pressure at 30 mg/kg, po after 30 mins by paw pressure test relative to non-treated control; assay type: functional; in short: as §4
Mus musculus [16] = test: Antihyperalgesic activity Swiss albino mouse […] assessed as licking latency time at 30 mg/kg, po after 15 mins by hot plate test (reference value: 17.1 +/- 0.71 secs); assay type: functional; in short: as §3
Mus musculus [17] = test: Antihyperalgesic activity Swiss albino mouse […] assessed as licking latency time at 30 mg/kg, po after 45 mins by hot plate test (reference value: 17.1 +/- 0.71 secs); assay type: functional; in short: as §3
Mus musculus [18] = test: Antihyperalgesic activity Swiss albino mouse […] assessed as licking latency time at 30 mg/kg, po after 60 mins by hot plate test (reference value: 17.1 +/- 0.71 secs); assay type: functional; in short: as §3
Mus musculus [19] = test: Antihyperalgesic activity against streptozotocin-induced hyperalgesia in Swiss albino mouse […] assessed as licking latency time at 30 mg/kg, po after 60 mins by hot plate test (reference value: 10.6 +/- 0.7 secs); assay type: functional
Rattus norvegicus [20] = test: Toxicity in Sprague-Dawley rat mononeuropathy pain model assessed as effect on contralateral paw pressure at 100 mg/kg, po after 30 mins by paw pressure test; assay type: organism-based; set-up: dose 100 mg/kg, route oral; details: in vivo, 0.5 h; in short: as §1
Mus musculus [21] = test: Antihyperalgesic activity against streptozotocin-induced hyperalgesia in Swiss albino mouse […] assessed as licking latency time at 30 mg/kg, po after 15 mins by hot plate test (reference value: 10.6 +/- 0.7 secs); assay type: functional
Mus musculus [22] = test: Antihyperalgesic activity Swiss albino mouse […] assessed as licking latency time at 30 mg/kg, po after 45 mins by hot plate test (reference value: 17.4 +/- 1.2 secs); assay type: functional; in short: as §3
Rattus norvegicus [23] = test: Toxicity in Sprague-Dawley rat mononeuropathy pain model assessed as effect on contralateral paw pressure at 100 mg/kg, po after 15 mins by paw pressure test; assay type: organism-based; set-up: dose 100 mg/kg, route oral; details: in vivo, 0.25 h; in short: as §1
Mus musculus [24] = test: Antihyperalgesic activity against streptozotocin-induced hyperalgesia in Swiss albino mouse […] assessed as licking latency time at 30 mg/kg, po after 45 mins by hot plate test (reference value: 10.6 +/- 0.7 secs); assay type: functional
Mus musculus [25] = test: Antihyperalgesic activity Swiss albino mouse […] assessed as licking latency time at 30 mg/kg, po after 15 mins by hot plate test (reference value: 17.4 +/- 1.2 secs); assay type: functional; in short: as §3
Rattus norvegicus [26] = test: Antinociceptive activity in Sprague-Dawley rat mononeuropathy pain model assessed as increase in injured paw pressure at 100 mg/kg, po after 30 mins by paw pressure test relative to non-treated control; assay type: functional; in short: as §4
Mus musculus [27] = test: Antihyperalgesic activity against streptozotocin-induced hyperalgesia in Swiss albino mouse […] assessed as licking latency time at 30 mg/kg, po after 30 mins by hot plate test (reference value: 10.6 +/- 0.7 secs); assay type: functional
Mus musculus [28] = test: Antihyperalgesic activity Swiss albino mouse […] assessed as licking latency time at 30 mg/kg, po after 30 mins by hot plate test (reference value: 17.4 +/- 1.2 secs); assay type: functional; in short: as §3
Rattus norvegicus [29] = test: Toxicity in Sprague-Dawley rat mononeuropathy pain model assessed as effect on contralateral paw pressure at 100 mg/kg, po after 45 mins by paw pressure test; assay type: organism-based; set-up: dose 100 mg/kg, route oral; details: in vivo, 0.75 h; in short: as §1
Rattus norvegicus [30] = test: Antinociceptive activity in Sprague-Dawley rat mononeuropathy pain model assessed as increase in injured paw pressure at 100 mg/kg, po after 45 mins by paw pressure test relative to non-treated control; assay type: functional; in short: as §4
Mus musculus [31] = test: Antihyperalgesic activity Swiss albino mouse […] assessed as licking latency time at 30 mg/kg, po after 60 mins by hot plate test (reference value: 17.4 +/- 1.2 secs); assay type: functional; in short: as §3
Rattus norvegicus [32] = test: Antinociceptive activity in Sprague-Dawley rat mononeuropathy pain model assessed as increase in injured paw pressure at 100 mg/kg, po after 15 mins by paw pressure test relative to non-treated control; assay type: functional; in short: as §4

Question: Which Activity (Rattus norvegicus [1]) does the source give for `Cc1cnn2c1n[n+]([O-])c1ccc(NCc3ccccc3)cc12` here?
Answer: 61.5 g

Question: What about the Ki [2] of the same compound?
Answer: 2.58 nM

Question: And the Activity (Rattus norvegicus [3])?
Answer: 62.5 g

Question: And the Time (Mus musculus [4])?
Answer: 11.7 s

Question: What about the Time (Mus musculus [5]) of the same compound?
Answer: 18.2 s

Question: What about the Activity (Rattus norvegicus [6]) of the same compound?
Answer: 28.5 g

Question: What about the Time (Mus musculus [7]) of the same compound?
Answer: 9.6 s

Question: And the Activity (Mus musculus [8])?
Answer: inactive

Question: And the Activity (Rattus norvegicus [9])?
Answer: 27.4 g

Question: And the Activity (Rattus norvegicus [10])?
Answer: 63.2 g

Question: And the Activity (Mus musculus [11])?
Answer: Active

Question: And the Activity (Mus musculus [12])?
Answer: 10%

Question: What about the inhibition (Bos taurus) of the same compound?
Answer: > 80%

Question: And the Time (Mus musculus [13])?
Answer: 10.2 s

Question: And the Time (Mus musculus [14])?
Answer: 11.3 s

Question: And the Activity (Rattus norvegicus [15])?
Answer: 27 g

Question: What about the Time (Mus musculus [16]) of the same compound?
Answer: 6.8 s

Question: And the Time (Mus musculus [17])?
Answer: 18.3 s

Question: And the Time (Mus musculus [18])?
Answer: 17.8 s

Question: What does the source list for `CCCCCOc1ccc2c(c1)n1ncc(I)c1n[n+]2[O-]`?
Answer: Time (Mus musculus [19]): 9.1 s; Activity (Rattus norvegicus [1]): 57.3 g; Activity (Rattus norvegicus [20]): 61.3 g; Time (Mus musculus [21]): 9.2 s; Activity (Rattus norvegicus [3]): 63.1 g; Time (Mus musculus [22]): 17.1 s; Activity (Rattus norvegicus [23]): 57.4 g; Activity (Rattus norvegicus [6]): 34.2 g; Time (Mus musculus [24]): 10.4 s; Activity (Mus musculus [8]): inactive; Activity (Rattus norvegicus [9]): 35.6 g; Time (Mus musculus [25]): 18.3 s; Activity (Rattus norvegicus [10]): 61.2 g; Activity (Rattus norvegicus [26]): 38.4 g; Time (Mus musculus [27]): 9.8 s; Time (Mus musculus [28]): 16.7 s; Activity (Mus musculus [11]): Active; Activity (Mus musculus [12]): 0%; inhibition (Bos taurus): > 80%; Activity (Rattus norvegicus [29]): 60.5 g; Activity (Rattus norvegicus [30]): 33.9 g; Time (Mus musculus [31]): 17.5 s; Activity (Rattus norvegicus [15]): 37.5 g; Activity (Rattus norvegicus [32]): 39.2 g
